Series [1] is described as follows: Therapeutic index, ratio of TD50 for human HG23 cells to ED50 for Norovirus. The series is classed as cell-based. Conditions: read-out: Ratio TD50/ED50. The method in brief:
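TI was taken as TD50 over ED50, both measured in HG23 replicon cells. For ED50, one-day-old cells at 80-90% confluence were treated with 0 (mock, DMSO) to 10 µM, and replicon genome levels were quantified by real-time qRT-PCR at 48 h. For TD50, cells were treated with 0 to 200 µM and read with a cytotoxicity kit at 48 h.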

The next series relates to Norovirus. The series is described as follows: Antiviral activity against Norovirus infected in human HG23 cells assessed as inhibition of viral replication after 24 hrs by RT-PCR analysis. In kind it is functional. Conditions: HG23, 24 h, read-out: ED50 (the source's name). The procedure, abridged:
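Norwalk virus replicon-bearing HG23 cells were used one day after seeding, at 80-90% confluence. They were exposed to a range of compound concentrations from 0 (DMSO mock) to 10 µM. NV genome levels were quantified by real-time qRT-PCR. ED50 was taken as the concentration that lowered NV genome levels by 50%.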

Series [2] in a line: Cytotoxicity against human HG23 cells after 48 hrs. Conditions: read-out: TD50. In kind it is cell-based. The method in brief:
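HG23 cells (Norwalk virus replicon-harboring) were exposed to a concentration series from 0 (mock, DMSO) to 200 µM. Viability was read with a commercial cell cytotoxicity assay kit after 48 h of treatment, and the median toxic dose (TD50) was calculated from it.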

Experimental findings from ChEMBL document CHEMBL2021817, “Synthesis and anti-norovirus activity of pyranobenzopyrone compounds” (Bioorg Med Chem Lett, 2012) are described below.

Regarding `Cc1cc2c(c(=O)o1)C=C1CC[C@H](C(C)CNC(=O)c3ccnc4ccccc34)C[C@@H]1O2` (stereo not given in full), the selectivity ratio in series [1] was 18.8. For the same molecule, in the series with Norovirus, the EC50 is 5.5 µM. In series [2], the CC50 at 48 h was determined as 104 µM.
For `Cc1cc2c(c(=O)o1)C=C1CC[C@H](C(C)CNCc3ccc4ncccc4c3)C[C@@H]1O2` (stereo not given in full), the EC50 in the series on Norovirus is 8.1 µM.
On the same count and under the same terms, then `Cc1cc(CNCC(C)[C@H]2CCC3=Cc4c(cc(C)oc4=O)O[C@H]3C2)c2ccccc2n1` (mixture of isomers), with 8.2 µM.
Regarding `CC(=O)OCc1cc(CNCC(C)[C@H]2CCC3=Cc4c(cc(C)oc4=O)O[C@H]3C2)c2ccccc2n1` (mixture of isomers), the EC50 in the series on Norovirus was determined as 9.7 µM.
The same measure, in the same setting: in the case of `Cc1cc2c(c(=O)o1)C=C1CC[C@H](C(C)CNCc3cc(CO)nc4ccccc34)C[C@@H]1O2` (mixture of isomers) it was 9.5 µM; in that of `Cc1cc2c(c(=O)o1)C=C1CC[C@H](C(C)CNCc3cc(C4OCOCO4)nc4ccccc34)C[C@@H]1O2` (mixture of isomers), 8.4 µM.
As for `Cc1cc2c(c(=O)o1)C=C1CC[C@H](C(C)CNCc3cc(C)c4ccccc4n3)C[C@@H]1O2` (mixture of isomers), the selectivity ratio in series [1] is over 40. Besides, the EC50 with Norovirus was found to be 5.3 µM. Moreover, the CC50 at 48 h in series [2] was over 200 µM.
For `Cc1ccc2nccc(CNCC(C)[C@H]3CCC4=Cc5c(cc(C)oc5=O)O[C@H]4C3)c2c1` (mixture of isomers), in series [1], the selectivity ratio was found to be 18. Further, the EC50 in the series on Norovirus was 3.4 µM. The CC50 at 48 h in series [2] was found to be 61.2 µM.
Turning to `Cc1ccc2nc(CNCC(C)[C@H]3CCC4=Cc5c(cc(C)oc5=O)O[C@H]4C3)ccc2c1` (mixture of isomers), in series [1], the selectivity ratio came out at 10.3. The EC50 in the series with Norovirus was determined as 8.1 µM. For the same molecule, the CC50 at 48 h in series [2] was 83.7 µM.
Taken in the same sequence, the figures for `Cc1cc2c(c(=O)o1)C=C1CC[C@H](C(C)CNCc3ccnc4c3ccc3ccccc34)C[C@@H]1O2` (mixture of isomers) were over 40, 5.3 µM and over 200 µM.
Turning to `Cc1cc2c(c(=O)o1)C=C1CC[C@H](C(C)CN)C[C@@H]1O2` (mixture of isomers), in the series with Norovirus, the EC50 was over 10 µM. Also, in series [2], the CC50 at 48 h is over 200 µM.
Turning to `Cc1cc2c(c(=O)o1)C=C1CC[C@H](C(C)CNCc3cccnc3)C[C@@H]1O2` (mixture of isomers), the selectivity ratio in series [1] was over 50. Moreover, the EC50 in the series on Norovirus was determined as 4.1 µM. The CC50 at 48 h in series [2] was over 200 µM.
With `Cc1cc2c(c(=O)o1)C=C1CC[C@H](C(C)CNCc3ccncc3)C[C@@H]1O2` (mixture of isomers), the EC50 with Norovirus was found to be 9.6 µM.
In the case of `Cc1cc2c(c(=O)o1)C=C1CC[C@H](C(C)CNCc3ccc4ccccc4n3)C[C@@H]1O2` (mixture of isomers), the selectivity ratio in series [1] is over 58.8. The EC50 in the series on Norovirus was determined as 3.4 µM. In series [2], the CC50 at 48 h is over 200 µM.
Turning to `Cc1cc2c(c(=O)o1)C=C1CC[C@H](C(C)CNCc3ccnc4ccccc34)C[C@@H]1O2` (mixture of isomers), the selectivity ratio in series [1] was 40.2. Moreover, in the series on Norovirus, the EC50 stood at 2.4 µM. The CC50 at 48 h in series [2] stood at 96.4 µM.
On the same counts, the results for `Cc1cc2c(c(=O)o1)C=C1CC[C@H](C(C)CNCc3cccc4cccnc34)C[C@@H]1O2` (mixture of isomers) are over 16, over 10 µM and over 160 µM.
